According to ChEMBL document CHEMBL4428090, “Modeling, Synthesis, and Biological Evaluation of Potential Retinoid X Receptor (RXR)-Selective Agonists: Analogues of 4-[1-(3,5,5,8,8-Pentamethyl-5,6,7,8-tetrahydro-2-naphthyl)ethynyl]benzoic Acid (Bexarotene) and 6-(Ethyl(5,5,8,8-tetrahydronaphthalen-2-yl)amino)nicotinic Acid (NEt-TMN)” (J Med Chem, 2016):
The source made the active and inactive calls. The rule behind the calls is not given here.

Assays:
Retinoid X receptor = target: T1, Retinoid X receptor (Homo sapiens, UniProt P28702+P48443+P19793); assay: Agonist activity at human RXR binding domain and activation domain expressed in human HCT116 cells assessed as rexinoid activity incubated for 24 hrs by luciferase reporter gene based mammalian two-hybrid assay; format: cell-based
T1 sequence (P28702 whole entry): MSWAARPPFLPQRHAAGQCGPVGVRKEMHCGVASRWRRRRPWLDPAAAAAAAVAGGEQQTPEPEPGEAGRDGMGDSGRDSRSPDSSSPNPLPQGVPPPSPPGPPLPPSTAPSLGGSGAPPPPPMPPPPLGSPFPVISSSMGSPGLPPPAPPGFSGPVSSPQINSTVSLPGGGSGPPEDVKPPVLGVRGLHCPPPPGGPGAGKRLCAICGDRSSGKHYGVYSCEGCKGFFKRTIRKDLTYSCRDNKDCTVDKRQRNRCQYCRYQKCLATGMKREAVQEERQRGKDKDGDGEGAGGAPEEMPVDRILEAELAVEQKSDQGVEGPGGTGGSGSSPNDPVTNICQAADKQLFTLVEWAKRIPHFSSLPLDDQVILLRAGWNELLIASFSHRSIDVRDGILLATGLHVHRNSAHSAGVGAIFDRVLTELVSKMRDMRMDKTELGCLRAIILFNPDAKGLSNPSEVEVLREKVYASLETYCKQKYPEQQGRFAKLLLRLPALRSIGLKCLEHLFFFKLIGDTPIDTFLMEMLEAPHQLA
T1 sequence (P48443 whole entry): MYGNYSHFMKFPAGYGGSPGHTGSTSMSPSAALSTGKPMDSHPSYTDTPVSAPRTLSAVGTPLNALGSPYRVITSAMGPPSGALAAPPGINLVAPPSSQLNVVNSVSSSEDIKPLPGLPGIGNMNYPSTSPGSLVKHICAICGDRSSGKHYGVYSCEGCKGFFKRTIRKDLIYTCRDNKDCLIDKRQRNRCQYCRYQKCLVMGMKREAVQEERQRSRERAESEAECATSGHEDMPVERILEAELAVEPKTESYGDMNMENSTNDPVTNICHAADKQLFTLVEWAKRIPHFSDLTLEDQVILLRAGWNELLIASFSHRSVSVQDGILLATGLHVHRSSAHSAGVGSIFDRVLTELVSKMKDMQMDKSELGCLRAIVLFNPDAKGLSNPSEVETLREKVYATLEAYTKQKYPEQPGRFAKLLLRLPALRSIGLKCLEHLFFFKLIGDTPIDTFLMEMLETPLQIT
T1 sequence (P19793 whole entry): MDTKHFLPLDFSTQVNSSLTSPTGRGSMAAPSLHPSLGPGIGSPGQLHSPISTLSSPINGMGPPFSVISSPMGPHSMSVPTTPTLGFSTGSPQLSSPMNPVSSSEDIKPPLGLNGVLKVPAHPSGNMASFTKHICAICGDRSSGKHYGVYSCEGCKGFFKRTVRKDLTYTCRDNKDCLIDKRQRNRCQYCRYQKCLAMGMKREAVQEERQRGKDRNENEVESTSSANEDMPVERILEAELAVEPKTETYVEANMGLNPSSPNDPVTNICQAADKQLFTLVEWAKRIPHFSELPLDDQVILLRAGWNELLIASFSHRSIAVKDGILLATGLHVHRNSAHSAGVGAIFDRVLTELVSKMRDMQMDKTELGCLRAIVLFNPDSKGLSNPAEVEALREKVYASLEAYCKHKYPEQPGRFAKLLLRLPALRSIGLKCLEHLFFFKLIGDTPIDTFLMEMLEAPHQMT

[1] = target: T2, Retinoid X receptor (Homo sapiens) (UniProt P28702+P48443+P19793); assay: Agonist activity at human RXR binding domain and activation domain expressed in human HCT116 cells assessed as rexinoid activity at 25 nM incubated for 24 hrs by luciferase reporter gene based mammalian two-hybrid assay relative to bexarotene; format: cell-based
Procedure, shortened: (§1)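 HCT-116 cells plated overnight (80,000/well, DMEM with 10% FBS), co-transfected for 24 h with human RXR binding-domain (bait) and activation-domain (prey) vectors, pFR-Luc Gal4 reporter and renilla control. Treated 24 h at 25, 100 or 1000 nM final; vehicle ethanol or DMSO 0.1%. Dual-luciferase read-out. Three independent assays in triplicate; bexarotene set to 100%.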

[2] = target: T2, Retinoid X receptor (Homo sapiens); assay: Agonist activity at human RXR binding domain and activation domain expressed in human HCT116 cells assessed as rexinoid activity at 100 nM incubated for 24 hrs by luciferase reporter gene based mammalian two-hybrid assay relative to bexarotene; format: cell-based; procedure, shortened: as §1
[3] = target: T2, Retinoid X receptor (Homo sapiens); assay: Agonist activity at human RXR binding domain and activation domain expressed in human HCT116 cells assessed as rexinoid activity at 1000 nM incubated for 24 hrs by luciferase reporter gene based mammalian two-hybrid assay relative to bexarotene; format: cell-based; procedure, shortened: as §1
[4] = target: T2, Retinoid X receptor (Homo sapiens); assay: Antagonist activity against human RXR binding domain and activation domain expressed in human HCT116 cells assessed as reduction in bexarotene-induced rexinoid activity incubated for 24 hrs by luciferase reporter gene based mammalian two-hybrid assay; format: cell-based
[5] = target: T3, Retinoic acid receptor RXR-alpha (Homo sapiens) (UniProt P19793); assay: Agonist activity at human RXRalpha expressed in human HCT116 cells assessed as increase in RXRE-mediated transcription incubated for 24 hrs by RXRE luciferase reporter gene assay; format: cell-based
T3 sequence (whole entry): T1 sequence (P19793 whole entry)

[6] = target: T4, Retinoic acid receptor RXR-alpha/oxysterols receptor LXR-alpha (Homo sapiens, UniProt P19793+Q13133); assay: Agonist activity at human RXRalpha/LXRalpha expressed in human HCT116 cells assessed as reduction in SREBP-mediated transcription activity at 100 nM incubated for 24 hrs by luciferase reporter gene assay relative to bexarotene; format: cell-based; parameters: scale not given: the % may be the effect or the level left; details: 0.1 µM
T4 sequence (P19793 whole entry): T1 sequence (P19793 whole entry)
T4 sequence (Q13133 whole entry): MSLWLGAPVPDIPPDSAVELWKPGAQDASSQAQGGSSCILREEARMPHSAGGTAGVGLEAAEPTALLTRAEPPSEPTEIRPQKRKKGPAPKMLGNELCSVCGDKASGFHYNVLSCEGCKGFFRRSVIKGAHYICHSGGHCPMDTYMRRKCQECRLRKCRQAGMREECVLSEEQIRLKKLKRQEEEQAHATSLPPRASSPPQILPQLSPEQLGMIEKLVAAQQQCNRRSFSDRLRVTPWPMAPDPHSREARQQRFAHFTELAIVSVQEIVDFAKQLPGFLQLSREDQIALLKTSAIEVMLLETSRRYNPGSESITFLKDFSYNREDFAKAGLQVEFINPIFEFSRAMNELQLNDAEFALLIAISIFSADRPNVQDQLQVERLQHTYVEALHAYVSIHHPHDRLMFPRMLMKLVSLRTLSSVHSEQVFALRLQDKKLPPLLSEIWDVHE
Procedure, shortened: (§2)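 HCT116 cells co-transfected for 24 h with 100 ng pBP1c(6500)-Luc (about 6500 bp murine SREBP-1c promoter), 10 ng human LXRα and 20 ng renilla. Treated 24 h with compound at 100 nM, alone or with 100 nM TO901317. Luciferase output. Three independent assays in triplicate; bexarotene = 100%.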

[7] = Mutagenicity in Saccharomyces cerevisiae D7 assessed as induction of mutagenesis by measuring forward and reverse mutations up to 0.1 mg/mL; format: toxicity
HuT78 [8] = assay: Inhibition of HDAC1 gene expression in human HUT78 cells at 100 nM incubated for 48 hrs by quantitative real-time PCR method; format: functional; details: HuT78, 48 h
Procedure, shortened: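 Hut78 cells resuspended in RPMI with 1% FBS, plated 750,000/well and dosed at 100 nM for 48 h. Total RNA extracted, 0.5 µg DNase-treated RNA reverse-transcribed, then qPCR for HDAC1. Quantified by ΔΔCt, normalized to GAPDH and relative to vehicle-treated cells (2^-ΔΔCt).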

[9] = target: T3, Retinoic acid receptor RXR-alpha (Homo sapiens); assay: Agonist activity at human RXRalpha expressed in human HCT116 cells assessed as increase in RXRE-mediated transcription at 1000 nM incubated for 24 hrs by RXRE luciferase reporter gene assay relative to bexarotene; format: cell-based
Procedure, shortened: (§3)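 HCT-116 cells (80,000/well) co-transfected for 24 h with 250 ng RXRE-luciferase reporter (DR1 element from the rat cellular retinol binding protein II gene), 25 ng pSG5-human RXRα and 20 ng renilla. Dosed 24 h at 25, 100 or 1000 nM final; ethanol or DMSO vehicle 0.1%. Dual-luciferase read-out. Three independent assays in triplicate; bexarotene = 100%.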

Homo sapiens = organism: Homo sapiens; assay: Selectivity index, ratio of agonist activity at human RARalpha expressed in HEK293 cells assessed as increase in RARE-mediated transcription relative to bexarotene to agonist activity at human RXRalpha expressed in human HCT116 cells assessed as increase in RXRE-mediated transcription relative to bexarotene; format: cell-based
Procedure, shortened: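 HEK293 cells (60,000/well) transfected for 24 h with 250 ng pTK-DR5(X2)-Luc, 25 ng human RARα and 20 ng renilla. Treated 24 h at 100 nM; activity expressed as a percentage of all-trans-retinoic acid. This RARE activity is divided by 100 nM RXRE activity, with the bexarotene ratio set to 1.0.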

[10] = target: T4, Retinoic acid receptor RXR-alpha/oxysterols receptor LXR-alpha; assay: Agonist activity at human RXRalpha/LXRalpha expressed in human HCT116 cells assessed as reduction in SREBP-mediated transcription activity at 100 nM incubated for 24 hrs by luciferase reporter gene assay in presence of 100 nM LXR agonist TO901317 relative to bexarotene; format: cell-based; parameters: scale not given: the % may be the effect or the level left; details: 0.1 µM; procedure, shortened: as §2
HuT78 [11] = assay: Growth inhibition of human HUT78 cells at 200 nM incubated for 72 hrs by MTS assay relative to bexarotene; format: functional; details: HuT78, 72 h, read-out: GI
Procedure, shortened: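 Hut78 cells in RPMI with 10% FBS at 37°C, 5% CO2. Plated 7,500 cells/well and immediately dosed at 200 nM for 72 h. MTS read at A490; percent inhibition with media control set to 0.0, compared with bexarotene set to 100%. Mean of three independent experiments.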

[12] = target: T3, Retinoic acid receptor RXR-alpha (Homo sapiens); assay: Agonist activity at human RXRalpha expressed in human HCT116 cells assessed as increase in RXRE-mediated transcription at 25 nM incubated for 24 hrs by RXRE luciferase reporter gene assay relative to bexarotene; format: cell-based; procedure, shortened: as §3
[13] = target: T3, Retinoic acid receptor RXR-alpha (Homo sapiens); assay: Agonist activity at human RXRalpha expressed in human HCT116 cells assessed as increase in RXRE-mediated transcription at 100 nM incubated for 24 hrs by RXRE luciferase reporter gene assay relative to bexarotene; format: cell-based; procedure, shortened: as §3
[14] = Lipid risk index, ratio of agonist activity at human RXRalpha/LXRalpha expressed in human HCT116 cells assessed as reduction in SREBP-mediated transcription activity to agonist activity at human RXRalpha expressed in human HCT116 cells assessed as increase in RXRE-mediated transcription
Procedure, shortened: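 Lipid risk index: SREBP-promoter luciferase activity (HCT116, LXRα-transfected, 100 nM compound with or without 100 nM TO901317, 24 h) divided by RXRE activity at 100 nM. The SREBP:RXRE ratio for bexarotene is set to 1.0.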

| SMILES | EC50 (Retinoid X receptor) [nM] | Activity [1] [%] | Activity [2] | Activity [3] [%] | Activity [4] | Activity [5] | Activity [6] | Activity [7] | inhibition at 0.1 µM (HuT78 [8]) [%] | fold change (FC) ([2]; in the assay text read “relative to activity at 25 nM” for “relative to bexarotene”) | Activity [9] | Ratio (Homo sapiens) | Activity [10] | inhibition of growth at 0.2 µM (HuT78 [11]) [%] | Activity [12] [%] | Activity [13] [%] | Ratio [14] |
| --- | --- | --- | --- | --- | --- | --- | --- | --- | --- | --- | --- | --- | --- | --- | --- | --- | --- |
| C=C(c1ccc(S(=O)(=O)O)cc1)c1cc2c(cc1C)C(C)(C)CCC2(C)C | 18200 | 0.8 | inactive | 17 | Dose-dependent effect | inactive | Not Active | Non-Toxic |  |  |  |  |  |  |  |  |  |
| C=C(c1ccc(C(=O)O)cc1)c1cc2c(cc1C)C(C)(C)CCC2(C)C [BEXAROTENE] |  |  |  |  |  |  |  | Non-Toxic | 10 |  |  |  |  |  |  |  |  |
| CCN(c1cnc(C(=O)O)cn1)c1cc2c(cc1C)C(C)(C)CCC2(C)C | 295.5 | 3.4 |  |  |  | inactive | 54 to 79% | Non-Toxic |  | 5 to 16 | Active | > 0.5 | 29% | 35 to 51 |  |  |  |
| CCN(c1ccc(C(=O)O)c(F)c1)c1ccc2c(c1)C(C)(C)CCC2(C)C | 125.6 |  | Active |  |  |  | 54 to 79% | Non-Toxic |  |  | Active | 0.35 to 0.37 | Active | 35 to 51 | 27 to 66 | 16 to 32 | 0.48 - 0.65 |
| CC1=C(/C=C/C(C)=C/C=C/C(C)=C/C(=O)O)C(C)(C)CCC1 |  |  |  |  |  |  |  |  |  |  |  | 9.5 |  |  |  |  |  |
